ChEMBL document CHEMBL1134274, “Discovery of a series of nonpeptide small molecules that inhibit the binding of insulin-like growth factor (IGF) to IGF-binding proteins” (J Med Chem, 2001)

How the values were obtained:
[1] = target: Insulin-like growth factor-binding protein 3 (Homo sapiens, UniProt P17936); test: Inhibitory activity against Insulin-like growth factor binding protein 3
In short: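 IGFBP-3 purified from human plasma (0.5 pmol, 2.5 nM added) incubated 2 h at room temperature with [125I]hIGF-I (30,000 cpm) and compound in 0.02% NP-40/PBS pH 7.2, in duplicate. Complex precipitated with ice-cold 20% BSA plus 20% PEG-8000 and centrifuged; pellet counted by γ-counter. Ki calculated from inhibition of binding.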

[2] = target: T1, Insulin-like growth factor-binding protein 1 (Homo sapiens, UniProt P08833); test: The compound was tested for binding affinity against insulin-like growth factor binding protein 1
T1 sequence (P08833 whole entry): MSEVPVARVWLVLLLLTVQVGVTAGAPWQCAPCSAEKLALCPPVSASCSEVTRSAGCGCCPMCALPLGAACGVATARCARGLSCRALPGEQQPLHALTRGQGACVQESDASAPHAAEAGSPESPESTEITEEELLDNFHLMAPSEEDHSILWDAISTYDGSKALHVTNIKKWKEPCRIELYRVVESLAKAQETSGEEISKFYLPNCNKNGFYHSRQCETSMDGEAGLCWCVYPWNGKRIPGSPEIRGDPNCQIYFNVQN
In short: (§1)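 Human IGFBP-1, -2, -4, -5 or -6 expressed in Sf9 insect cells (baculovirus), purified on hIGF-II affinity column then reversed-phase HPLC. 0.5 pmol binding protein incubated with [125I]hIGF-I (30,000 cpm) and increasing compound concentrations, 2 h at room temperature, in 0.02% NP-40/PBS pH 7.2, in duplicate. Complex precipitated with BSA/PEG; pellet radioactivity counted to give dose–response curves.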

[3] = target: Insulin-like growth factor-binding protein 5 (Homo sapiens, UniProt P24593); test: The compound was tested for binding affinity against Insulin-like growth factor binding protein 5; in short: as §1
Chain of Insulin-like growth factor-binding protein 5 (P24593 whole entry): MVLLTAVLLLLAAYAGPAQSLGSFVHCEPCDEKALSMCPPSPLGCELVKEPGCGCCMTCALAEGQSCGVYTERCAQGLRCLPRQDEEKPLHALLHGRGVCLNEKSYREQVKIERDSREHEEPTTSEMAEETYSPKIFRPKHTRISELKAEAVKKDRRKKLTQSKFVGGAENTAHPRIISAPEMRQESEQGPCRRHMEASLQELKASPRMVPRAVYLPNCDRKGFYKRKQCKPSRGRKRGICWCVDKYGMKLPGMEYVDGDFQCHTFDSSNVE

[4] = target: T2, Insulin-like growth factor-binding protein 2 (Homo sapiens, UniProt P18065); test: The compound was tested for binding affinity against insulin-like growth factor binding protein 2; in short: as §1
T2 sequence (P18065 whole entry): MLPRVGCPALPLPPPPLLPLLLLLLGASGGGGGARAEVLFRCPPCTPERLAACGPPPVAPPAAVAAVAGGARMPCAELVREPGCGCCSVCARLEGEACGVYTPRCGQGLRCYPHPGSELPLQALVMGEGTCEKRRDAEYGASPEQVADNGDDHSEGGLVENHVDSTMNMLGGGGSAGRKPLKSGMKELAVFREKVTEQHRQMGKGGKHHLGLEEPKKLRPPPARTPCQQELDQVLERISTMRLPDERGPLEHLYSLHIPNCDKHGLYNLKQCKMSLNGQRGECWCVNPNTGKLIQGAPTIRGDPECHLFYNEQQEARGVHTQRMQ

[5] = target: T3, Insulin-like growth factor-binding protein 6 (Homo sapiens, UniProt P24592); test: The compound was tested for binding affinity against Insulin-like growth factor binding protein 6; in short: as §1
T3 sequence (P24592 whole entry): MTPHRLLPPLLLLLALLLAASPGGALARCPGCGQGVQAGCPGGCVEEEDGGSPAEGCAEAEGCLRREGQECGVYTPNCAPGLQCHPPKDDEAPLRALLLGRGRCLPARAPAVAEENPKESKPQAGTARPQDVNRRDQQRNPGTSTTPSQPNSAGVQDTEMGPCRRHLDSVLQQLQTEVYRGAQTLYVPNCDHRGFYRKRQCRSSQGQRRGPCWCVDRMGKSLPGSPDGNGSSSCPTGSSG

[6] = target: T4, Insulin-like growth factor-binding protein 4 (Homo sapiens, UniProt P22692); test: The compound was tested for binding affinity against Insulin-like growth factor binding protein 4; in short: as §1
T4 sequence (P22692 whole entry): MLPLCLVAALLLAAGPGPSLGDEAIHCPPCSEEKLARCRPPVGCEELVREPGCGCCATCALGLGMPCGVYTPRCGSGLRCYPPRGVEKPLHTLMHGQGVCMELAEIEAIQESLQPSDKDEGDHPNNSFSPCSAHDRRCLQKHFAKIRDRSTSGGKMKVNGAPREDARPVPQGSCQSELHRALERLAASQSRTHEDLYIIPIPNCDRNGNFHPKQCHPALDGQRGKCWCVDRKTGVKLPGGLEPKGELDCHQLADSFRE

Chain of Insulin-like growth factor-binding protein 3 (P17936 whole entry): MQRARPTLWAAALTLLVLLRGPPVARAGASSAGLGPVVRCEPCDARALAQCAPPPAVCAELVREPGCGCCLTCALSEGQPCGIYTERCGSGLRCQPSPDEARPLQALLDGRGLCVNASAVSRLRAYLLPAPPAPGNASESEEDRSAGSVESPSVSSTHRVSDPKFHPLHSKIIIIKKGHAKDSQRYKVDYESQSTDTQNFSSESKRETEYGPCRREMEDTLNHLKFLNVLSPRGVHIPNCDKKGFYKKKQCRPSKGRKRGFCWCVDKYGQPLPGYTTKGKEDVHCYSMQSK

COc1ccc(C(=O)c2[nH]c(=O)cc3cc(OC)c(OC)cc23)cc1OC
Ki [1]: > 10000 nM

COc1cc2c(C(=O)c3ccc(O)c(O)c3)nc(C(=O)O)cc2c(Br)c1O
Ki [1]: 70 nM

CCOC(=O)c1cc2cc(OC)c(OC)cc2c(C(=O)c2ccc(OC)c(OC)c2)n1
Ki [1]: > 10000 nM

O=C(O)c1cc2cc(O)c(O)cc2c(C(=O)c2cccc3ccccc23)n1
Ki [1]: 27 nM

O=C(O)c1cc2cc(O)c(O)cc2c(C(=O)c2ccc(Cl)cc2Cl)n1
Ki [1]: 44 nM

O=C(c1ccc(O)c(O)c1)c1nccc2cc(O)c(O)cc12
Ki [1]: 58 nM

O=C(c1ccc(O)c(O)c1)c1nc(O)cc2cc(O)c(O)cc12
Ki [2]: 34.2 nM | Ki [3]: 20.9 nM | Ki [4]: 17.1 nM | Ki [5]: 84.6 nM | Ki [6]: 6.23 nM | Ki [1]: 28 nM

O=C(O)c1cc2cc(O)c(O)cc2c(C(=O)c2ccc3ccccc3c2)n1
Ki [1]: 13 nM

COc1ccc(C(=O)c2nc(C(=O)O)cc3cc(OC)c(OC)cc23)cc1O
Ki [1]: > 10000 nM

COc1cc2cc(C(=O)O)nc(C(=O)c3ccc(O)c(O)c3)c2c(Br)c1O
Ki [1]: 140 nM

O=C(O)c1cc2cc(O)c(O)cc2c(C(=O)c2ccc3c(c2)OCO3)n1
Ki [1]: 70 nM

O=C(O)c1cc2cc(O)c(O)cc2c(C(=O)c2ccc(O)c(O)c2)n1
Ki [2]: 5.07 nM | Ki [3]: 5.2 nM | Ki [4]: 2.07 nM | Ki [5]: 23.6 nM | Ki [6]: 1.04 nM | Ki [1]: 5.6 nM

Oc1cc2cc(O)c(O)cc2c(Cc2ccc(O)c(O)c2)n1
Ki [1]: 29 nM

COc1cc2cc(C(=O)O)nc(C(=O)c3ccc(O)c(O)c3)c2cc1OC
Ki [1]: > 10000 nM

COc1ccc(C(=O)c2nc(C(=O)O)cc3cc(OC)c(O)cc23)cc1O
Ki [1]: 320 nM

O=C(O)c1cc2cc(O)c(O)cc2c(Cc2ccc(O)c(O)c2)n1
Ki [1]: 7.5 nM
